Measurements reported in ChEMBL document CHEMBL2401709 (J Med Chem, 2013).
One block for each molecule: values may come before it. The source made the active and inactive calls. No cut-off for these calls is given here.

How the values were obtained:
MCF7 = experiment: Cytotoxicity against human MCF7 cells assessed as growth inhibition after 72 hrs by calcein AM staining-based fluoroscence assay; type: functional, cell-based; conditions: MCF7, 72 h
[1] = molecular target: Cyclin-dependent kinase 2/cyclin E1 (Homo sapiens, UniProt P24941); experiment: Inhibition of human recombinant CDK2/Cyclin E expressed in baculovirus infected sf9 cells using histone H1 as substrate
K562 = experiment: Cytotoxicity against human K562 cells assessed as growth inhibition after 72 hrs by calcein AM staining-based fluoroscence assay; type: functional, cell-based; conditions: K562, 72 h
G-361 [2] = experiment: Induction of apoptosis in human G361 cells assessed as induction of caspase-7 clevage at 300 nM after 24 hrs by immunoblotting analysis; type: functional, cell-based
Procedure, shortened: (§1)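 Treated G361 cells harvested into Laemmli sample buffer. Proteins resolved by SDS-PAGE and blotted to nitrocellulose. Membranes blocked, probed overnight with specific primary antibodies, then peroxidase-conjugated secondaries. ECL detection by CCD camera. Actin served as loading control.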

G-361 [3] = experiment: Induction of apoptosis in human G361 cells assessed as induction of caspase-3 clevage at 300 nM after 24 hrs by immunoblotting analysis; type: functional, cell-based; procedure, shortened: as §1
G-361 [4] = experiment: Induction of apoptosis in human G361 cells assessed as decrease in Mcl-1 after 24 hrs by immunoblotting analysis; type: functional, cell-based; procedure, shortened: as §1
HOS = experiment: Cytotoxicity against human HOS cells assessed as growth inhibition after 72 hrs by calcein AM staining-based fluoroscence assay; type: functional, cell-based
G-361 [5] = experiment: Induction of apoptosis in human G361 cells assessed as caspase 9 activation using Ac-DEHD-AMC as substrate at 300 nM after 24 hrs by fluorimetry assay; type: functional, cell-based; conditions: in the assay text read “Ac-LEHD-AMC” for “Ac-DEHD-AMC”
Procedure, shortened: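 G361 lysates were made in CHAPS extraction buffer, pH 7.4, clarified at 10000g, and protein-equalized. They were incubated 24 h with 100 μM Ac-LEHD-AMC in 100 mM HEPES pH 7.5, 0.5 mM EDTA, 20% glycerol, 5 mM DTT. AMC fluorescence read at 355/460 nm (ex/em).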

[6] = molecular target: Cyclin-dependent kinase 7 (Homo sapiens) (UniProt P50613); experiment: Inhibition of CDK7 in human G361 cells assessed as reduction of phosphorylation of CDK2 at T160 by immunoblotting analysis; type: cell-based; conditions: G-361; procedure, shortened: as §1
[7] = molecular target: Cyclin-dependent kinase 2 (Homo sapiens) (UniProt P24941); experiment: Inhibition of CDK2 in human G361 cells sensitized with nocodazole assessed as NPM phosphorylation at Thr199 at 640 nM after 4 hrs by immunoblotting analysis; type: cell-based; conditions: G-361
Procedure, shortened: (§2)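 G361 cells arrested in mitosis with nocodazole, then dosed with compound. Lysates in Laemmli buffer were immunoblotted on nitrocellulose with antibodies to phospho-PP1α (T320) and phospho-NPM (T199). Peroxidase secondaries with ECL detection.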

G-361 [8] = experiment: Induction of apoptosis in human G361 cells assessed as induction of caspase-9 clevage at 300 nM after 24 hrs by immunoblotting analysis; type: functional, cell-based; procedure, shortened: as §1
G-361 [9] = experiment: Induction of apoptosis in human G361 cells assessed as dephosphorylation of retinoblastoma protein at Ser780 at 640 nM up to 1 hr by immunoblotting analysis; type: functional, cell-based; procedure, shortened: as §1
[10] = molecular target: Cyclin-dependent kinase 5/CDK5 activator 1 (Homo sapiens, UniProt Q00535); experiment: Inhibition of CDK5/p35 (unknown origin) using histone H1 as substrate; type: protein-complex assay
Procedure, shortened: (§3)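 CDK5/p35, CDK7/cyclin H/MAT1 and CDK9/cyclin T1 in 10 μL reactions with 0.05 μCi [γ-33P]ATP. CDK5 used 1 mg/mL histone H1 with 0.15 μM ATP. CDK7 and CDK9 used (YSPTSPS)2KK with 1.5 μM ATP. Stopped with H3PO4, spotted on P-81, washed. IC50 from dose-response curves.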

[11] = molecular target: T1, Cyclin-dependent kinase 1 (Homo sapiens, UniProt P06493); experiment: Inhibition of CDK1 in human G361 cells sensitized with nocodazole assessed as PP1alpha phosphorylation at Thr320 at 640 nM after 8 hrs by immunoblotting analysis; type: cell-based; conditions: G-361; procedure, shortened: as §2
G-361 [12] = experiment: Induction of apoptosis in human G361 cells assessed as increase of activated caspase 3/7 level using Ac-DEVD-AMC as substrate at 20 to 1280 nM after 24 hrs by fluorimetry assay
G-361 [13] = experiment: Induction of apoptosis in human G361 cells assessed as decrease in Mcl-1 protein level at 300 nM after 24 hrs by immunoblotting analysis; type: functional, cell-based; procedure, shortened: as §1
CDK7/Cyclin H/MNAT1 = CDK7/Cyclin H/MNAT1 (Homo sapiens, UniProt P50613); experiment: Inhibition of CDK7/Cyclin-H/MAT 1 (unknown origin) using (YSPTSPS)2KK peptide as substrate; type: protein-complex assay; procedure, shortened: as §3
[14] = molecular target: Cyclin-dependent kinase 7 (Homo sapiens) (UniProt P50613); experiment: Inhibition of CDK7 in human G361 cells assessed as reduction of phosphorylation of CDK1 at T161 by immunoblotting analysis; type: cell-based; conditions: G-361; procedure, shortened: as §1
HeLa = experiment: Cytotoxicity against human HeLa cells assessed as growth inhibition after 72 hrs by calcein AM staining-based fluoroscence assay; type: functional, cell-based
G-361 [15] = experiment: Cytotoxicity against human G361 cells assessed as growth inhibition after 72 hrs by calcein AM staining-based fluoroscence assay; type: functional, cell-based; conditions: G-361, 72 h
[16] = molecular target: Cyclin-dependent kinase 9 (Homo sapiens) (UniProt P50750); experiment: Inhibition of CDK9-mediated RNA polymerase 2 phosphorylation at ser2 in human G361 cells at 300 nM after 24 hrs by immunoblotting analysis; type: cell-based; conditions: G-361; procedure, shortened: as §1
G-361 [17] = experiment: Induction of apoptosis in human G361 cells assessed as induction of PARP-1 clevage at 80 nM after 24 hrs by immunoblotting analysis; type: functional, cell-based; procedure, shortened: as §1
G-361 [18] = experiment: Induction of apoptosis in human G361 cells assessed as reduction of retinoblastoma protein level at 640 nM after 16 hrs by immunoblotting analysis; type: functional, cell-based; procedure, shortened: as §1
G-361 [19] = experiment: Induction of apoptosis in human G361 cells assessed as reduction of RNA polymerase 2 level at 640 nM after 16 hrs by immunoblotting analysis; type: functional, cell-based; procedure, shortened: as §1
G-361 [20] = experiment: Induction of apoptosis in human G361 cells assessed as dephosphorylation of retinoblastoma protein at Ser612 at 640 nM up to 1 hr by immunoblotting analysis; type: functional, cell-based; procedure, shortened: as §1
[21] = molecular target: Cyclin-dependent kinase 2/cyclin E1 (Homo sapiens) (UniProt P24864+P24941); experiment: Ratio of roscovitine IC50 to compound IC50 for human recombinant CDK2/Cyclin E; type: protein-complex assay
CDK2/CDK4 (Homo sapiens) = CDK2/CDK4 (Homo sapiens) (UniProt P11802+P24941); experiment: Inhibition of CDK2/4-mediated retinoblastoma protein phosphorylation at ser780 in human G361 cells at 300 nM after 24 hrs by immunoblotting analysis; type: cell-based; conditions: G-361; procedure, shortened: as §1
G-361 [22] = experiment: Induction of apoptosis in human G361 cells assessed as induction of PARP-1 clevage at 640 nM after 16 hrs by immunoblotting analysis; type: functional, cell-based; procedure, shortened: as §1
G-361 [23] = experiment: Induction of apoptosis in human G361 cells assessed as decrease in Mcl-1 at 300 nM after 24 hrs by immunoblotting analysis; type: functional, cell-based; procedure, shortened: as §1
G-361 [24] = experiment: Induction of apoptosis in human G361 cells assessed as decrease in Mcl-1 at 640 nM up to 2 hrs by immunoblotting analysis; type: functional, cell-based; procedure, shortened: as §1
[25] = molecular target: T1, Cyclin-dependent kinase 1; experiment: Inhibition of CDK1 in human G361 cells sensitized with nocodazole assessed as PP1alpha phosphorylation at Thr320 at 640 nM after 4 hrs by immunoblotting analysis; type: cell-based; conditions: G-361; procedure, shortened: as §2
HCT-116 = experiment: Cytotoxicity against human HCT116 cells assessed as growth inhibition after 72 hrs by calcein AM staining-based fluoroscence assay; type: functional, cell-based; conditions: HCT-116, 72 h
G-361 [26] = experiment: Induction of apoptosis in human G361 cells assessed as caspase 3/7 activation using Ac-DEVD-AMC as substrate at 300 nM after 24 hrs by fluorimetry assay; type: functional, cell-based
G-361 [27] = experiment: Induction of apoptosis in human G361 cells assessed as increase in p53 after 24 hrs by immunoblotting analysis; type: functional, cell-based; procedure, shortened: as §1
CDK9/cyclin T1 = CDK9/cyclin T1 (Homo sapiens, UniProt P50750); experiment: Inhibition of CDK9/Cyclin T1 (unknown origin) using (YSPTSPS)2KK peptide as substrate; type: protein-complex assay; procedure, shortened: as §3
G-361 [28] = experiment: Induction of apoptosis in human G361 cells assessed as caspase 3/7 activation at 640 nM after 16 hrs by Ac-DEVD-AMC-based fluorimetry assay; type: functional, cell-based
G-361 [29] = experiment: Induction of apoptosis in human G361 cells assessed as dephosphorylation of RNA polymerase 2 at Ser2 at 640 nM up to 1 hr by immunoblotting analysis; type: functional, cell-based; procedure, shortened: as §1
G-361 [30] = experiment: Induction of apoptosis in human G361 cells assessed as increase of caspase 3/7 activation using Ac-DEVD-AMC as substrate at 20 to 1280 nM after 24 hrs by fluorimetry assay; type: functional, cell-based
G-361 [31] = experiment: Induction of apoptosis in human G361 cells assessed as induction of PARP-1 clevage at 300 nM after 24 hrs by immunoblotting analysis; type: functional, cell-based; procedure, shortened: as §1
G-361 [32] = experiment: Induction of apoptosis in human G361 cells assessed as dephosphorylation of RNA polymerase 2 at Ser5 at 640 nM up to 1 hr by immunoblotting analysis; type: functional, cell-based; procedure, shortened: as §1

T1 sequence (P06493 whole entry, looked up): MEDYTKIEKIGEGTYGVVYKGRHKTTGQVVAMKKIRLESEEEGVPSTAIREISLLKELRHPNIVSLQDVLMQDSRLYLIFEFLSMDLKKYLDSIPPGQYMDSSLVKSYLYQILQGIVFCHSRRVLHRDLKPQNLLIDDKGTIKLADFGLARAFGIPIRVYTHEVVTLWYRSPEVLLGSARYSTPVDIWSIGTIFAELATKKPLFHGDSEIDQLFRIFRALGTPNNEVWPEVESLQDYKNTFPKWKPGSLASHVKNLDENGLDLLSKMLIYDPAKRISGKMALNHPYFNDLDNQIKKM
Sequence of Cyclin-dependent kinase 7 (Homo sapiens) (P50613 whole entry): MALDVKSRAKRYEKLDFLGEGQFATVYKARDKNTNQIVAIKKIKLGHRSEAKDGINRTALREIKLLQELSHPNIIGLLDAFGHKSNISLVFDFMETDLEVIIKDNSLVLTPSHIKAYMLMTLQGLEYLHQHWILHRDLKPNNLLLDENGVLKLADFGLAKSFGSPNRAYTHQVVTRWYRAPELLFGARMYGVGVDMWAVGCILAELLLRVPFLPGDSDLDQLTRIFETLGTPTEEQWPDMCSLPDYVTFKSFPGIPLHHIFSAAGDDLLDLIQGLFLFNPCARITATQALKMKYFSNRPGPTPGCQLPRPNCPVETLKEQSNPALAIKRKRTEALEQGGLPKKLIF
Sequence of Cyclin-dependent kinase 9 (Homo sapiens) (P50750 whole entry): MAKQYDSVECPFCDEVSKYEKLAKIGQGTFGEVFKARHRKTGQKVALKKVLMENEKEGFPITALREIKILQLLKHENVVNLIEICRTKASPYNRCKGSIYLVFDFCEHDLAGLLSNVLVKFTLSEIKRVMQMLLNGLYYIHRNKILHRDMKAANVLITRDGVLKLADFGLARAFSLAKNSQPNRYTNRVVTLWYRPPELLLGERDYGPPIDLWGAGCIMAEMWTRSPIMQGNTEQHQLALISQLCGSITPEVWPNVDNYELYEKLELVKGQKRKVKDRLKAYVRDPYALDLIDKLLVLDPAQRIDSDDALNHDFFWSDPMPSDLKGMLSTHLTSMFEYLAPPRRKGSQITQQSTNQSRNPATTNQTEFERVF
Sequence of CDK7/Cyclin H/MNAT1 (P51946 whole entry): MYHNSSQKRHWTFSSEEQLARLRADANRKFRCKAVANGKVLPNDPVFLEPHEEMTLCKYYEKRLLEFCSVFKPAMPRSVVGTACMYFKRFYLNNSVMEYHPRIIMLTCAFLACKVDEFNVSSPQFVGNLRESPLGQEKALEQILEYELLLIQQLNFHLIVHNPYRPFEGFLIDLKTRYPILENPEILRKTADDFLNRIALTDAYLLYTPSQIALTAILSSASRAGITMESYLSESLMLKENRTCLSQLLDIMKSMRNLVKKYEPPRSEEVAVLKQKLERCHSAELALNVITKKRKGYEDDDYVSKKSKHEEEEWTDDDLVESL
Sequence of CDK7/Cyclin H/MNAT1 (P50613 whole entry): as the sequence (P50613 whole entry) above
Sequence of CDK7/Cyclin H/MNAT1 (P51948 whole entry, further chain): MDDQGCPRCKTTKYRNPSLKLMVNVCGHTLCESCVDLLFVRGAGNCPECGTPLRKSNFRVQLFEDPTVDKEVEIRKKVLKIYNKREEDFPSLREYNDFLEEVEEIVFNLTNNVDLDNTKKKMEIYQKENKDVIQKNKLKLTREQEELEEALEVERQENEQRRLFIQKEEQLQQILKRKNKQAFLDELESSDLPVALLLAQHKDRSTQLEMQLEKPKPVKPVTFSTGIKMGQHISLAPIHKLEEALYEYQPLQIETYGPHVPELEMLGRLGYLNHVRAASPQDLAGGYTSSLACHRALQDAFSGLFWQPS
Sequence of Cyclin-dependent kinase 5/CDK5 activator 1 (Q00535 whole entry): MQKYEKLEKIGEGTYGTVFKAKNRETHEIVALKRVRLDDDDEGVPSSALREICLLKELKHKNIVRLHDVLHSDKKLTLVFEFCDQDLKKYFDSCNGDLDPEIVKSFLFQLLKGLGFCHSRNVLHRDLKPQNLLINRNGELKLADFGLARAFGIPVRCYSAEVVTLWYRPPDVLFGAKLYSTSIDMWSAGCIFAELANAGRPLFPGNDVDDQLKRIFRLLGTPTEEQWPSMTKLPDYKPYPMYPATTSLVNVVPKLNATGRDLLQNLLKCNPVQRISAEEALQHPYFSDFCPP
Sequence of Cyclin-dependent kinase 5/CDK5 activator 1 (Q15078 whole entry, further chain): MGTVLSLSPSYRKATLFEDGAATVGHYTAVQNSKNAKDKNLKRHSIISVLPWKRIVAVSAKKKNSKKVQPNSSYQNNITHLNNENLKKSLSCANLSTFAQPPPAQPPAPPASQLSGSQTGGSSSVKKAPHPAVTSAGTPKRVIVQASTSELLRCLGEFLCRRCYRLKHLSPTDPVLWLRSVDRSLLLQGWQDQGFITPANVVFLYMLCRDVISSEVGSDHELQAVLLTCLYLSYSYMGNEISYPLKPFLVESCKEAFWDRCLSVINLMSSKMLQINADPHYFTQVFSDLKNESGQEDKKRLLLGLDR
Sequence of CDK9/cyclin T1 (O60563 whole entry): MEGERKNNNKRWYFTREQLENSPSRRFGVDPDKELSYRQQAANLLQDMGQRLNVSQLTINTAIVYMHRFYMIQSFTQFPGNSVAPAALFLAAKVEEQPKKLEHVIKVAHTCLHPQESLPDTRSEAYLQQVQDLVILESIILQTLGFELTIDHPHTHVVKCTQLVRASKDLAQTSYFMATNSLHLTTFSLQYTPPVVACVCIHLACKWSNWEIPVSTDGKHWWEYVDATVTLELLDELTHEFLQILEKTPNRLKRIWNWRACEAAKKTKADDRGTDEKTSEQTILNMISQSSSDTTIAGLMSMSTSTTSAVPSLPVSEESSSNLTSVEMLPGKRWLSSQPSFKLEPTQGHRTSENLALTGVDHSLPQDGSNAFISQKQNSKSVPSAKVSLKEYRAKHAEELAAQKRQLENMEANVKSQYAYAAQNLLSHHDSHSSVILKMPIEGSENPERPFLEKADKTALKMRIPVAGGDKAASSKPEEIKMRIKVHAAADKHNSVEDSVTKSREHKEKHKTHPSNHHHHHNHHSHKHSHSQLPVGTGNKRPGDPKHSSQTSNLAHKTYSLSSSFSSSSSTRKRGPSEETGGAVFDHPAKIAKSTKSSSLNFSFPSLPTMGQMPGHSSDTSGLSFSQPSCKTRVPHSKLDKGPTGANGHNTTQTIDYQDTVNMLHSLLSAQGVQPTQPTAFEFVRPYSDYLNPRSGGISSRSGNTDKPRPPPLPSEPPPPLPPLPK
Sequence of CDK9/cyclin T1 (P50750 whole entry): as the sequence (P50750 whole entry) above

IC50 [1]: 7.1 nM | inhibition [6]: Active | IC50 [10]: 18.7 nM | IC50 (CDK7/Cyclin H/MNAT1): 306 nM | inhibition [14]: Active | Inhibition of RNA polymerase II Ser2 phosphorylation (qualitative) [16]: Active | Ratio IC50 [21]: 20 | inhibition (CDK2/CDK4 (Homo sapiens)): Active | IC50 (CDK9/cyclin T1): 10.9 nM
SMILES: NC1CCC(Nc2nc(NCc3ccc(-c4ccccc4O)nc3)c3ncn(C4CCCC4)c3n2)CC1 (stereo not drawn)
IC50 (MCF7): 18 nM | IC50 (K562): 16 nM | Activity (G-361 [2]): Active | Activity (G-361 [3]): Active | Activity (G-361 [4]): Dose-dependent effect | IC50 (HOS): 14 nM | Activity (G-361 [5]): Active | inhibition [7]: Active | Activity (G-361 [8]): Active | Activity (G-361 [9]): Active | inhibition [11]: Active | Activity (G-361 [12]): Active | Activity (G-361 [13]): Active | IC50 (HeLa): 16 nM | IC50 (G-361 [15]): 24 nM | Activity (G-361 [17]): Active | Activity (G-361 [18]): Active | Activity (G-361 [19]): Active | Activity (G-361 [20]): Active | Activity (G-361 [22]): Active | Activity (G-361 [23]): Active | Activity (G-361 [24]): Active | inhibition [25]: Active | IC50 (HCT-116): 35 nM | Activity (G-361 [26]): Active | Activity (G-361 [27]): Dose-dependent effect | Activity (G-361 [28]): Active | Activity (G-361 [29]): Active | Activity (G-361 [30]): Active | Activity (G-361 [31]): Active | Activity (G-361 [32]): Active

IC50 [1]: 8 nM | Inhibition of RNA polymerase II Ser2 phosphorylation (qualitative) [16]: Active | Ratio IC50 [21]: 20 | inhibition (CDK2/CDK4 (Homo sapiens)): Active
SMILES: NC1CCC(Nc2nc(NCc3ccc(-c4ccoc4)nc3)c3ncn(C4CCCC4)c3n2)CC1 (stereo not drawn)
IC50 (MCF7): 32 nM | IC50 (K562): 56 nM | Activity (G-361 [2]): Active | Activity (G-361 [3]): Active | IC50 (HOS): 24 nM | Activity (G-361 [5]): Active | Activity (G-361 [8]): Active | Activity (G-361 [13]): Active | IC50 (HeLa): 15 nM | IC50 (G-361 [15]): 97 nM | Activity (G-361 [23]): Active | IC50 (HCT-116): 46 nM | Activity (G-361 [26]): Active | Activity (G-361 [31]): Active
